The source made the active and inactive calls. The calls are words filed in the database; no cut-off is given here.

The values that follow come from ChEMBL document CHEMBL4304739, “Discovery of 3-(Indol-5-yl)-indazole Derivatives as Novel Myeloid Differentiation Protein 2/Toll-like Receptor 4 Antagonists for Treatment of Acute Lung Injury” (J Med Chem, 2019).

In test [1] the target is Serine/threonine-protein kinase pim-2 (Homo sapiens) (UniProt Q9P1W9). In words: Inhibition of wild-type human partial length PIM2 (M1 to E291 residues) expressed in bacterial expression system at 1 uM by Kinomescan method. The method, boiled down: (§1)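 Binding-competition screen on the KINOMEscan platform, run by the provider, with the test compound at 1 μM. Readout is percent of control: (test signal − positive control signal)/(negative control signal − positive control signal) × 100. The DMSO negative control is set as 100% Ctrl and a control compound as 0% Ctrl. Lower values mean stronger hits.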

In test [2] the target is MAP kinase-interacting serine/threonine-protein kinase 1 (Homo sapiens) (UniProt Q9BUB5). In words: Inhibition of wild-type human full length MKNK1 (M1 to L424 residues) expressed in mammalian expression system at 1 uM by Kinomescan method. The method, boiled down:
(§2)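 KINOMEscan competition binding screen at 1 μM compound. Results reported as % of control = (test − positive control)/(DMSO negative control − positive control) × 100, where lower values mean stronger hits.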

Test [3] concerns the target Serine/threonine-protein kinase PAK 1 (Homo sapiens) (UniProt Q13153). In words: Inhibition of wild-type human partial length PAK1 (S149 to H545 residues) expressed in bacterial expression system at 1 uM by Kinomescan method. A digest of the protocol:
as §1

Test [4] addresses Tyrosine-protein kinase receptor UFO (Homo sapiens) (UniProt P30530). The test is described as follows: Inhibition of wild-type human partial length AXL (R497 to Y821 residues) expressed in bacterial expression system at 1 uM by Kinomescan method. The method, boiled down:
as §1

Test [5] deals with Protein kinase C epsilon type (Homo sapiens) (UniProt Q02156). The test is described as follows: Inhibition of wild-type human partial length PRKCE (A378 to P737 residues) expressed in mammalian expression system at 1 uM by Kinomescan method. The method, boiled down:
as §1

The target of test [6] is Activin receptor type-1B (Homo sapiens) (UniProt P36896). The test is described as follows: Inhibition of wild-type human ACVR1B (S187 to I505 residues) expressed in bacterial expression system at 1 uM by Kinomescan method. The method, boiled down:
as §2

Test [7] concerns Mus musculus. In words: Antiinflammatory activity in LPS-induced C57BL/6 mouse model of acute lung injury assessed as reduction in lung injury score at 5 to 10 mg/kg, iv pretreated for 15 mins followed by LPS stimulation and measured after 6 hrs. The class given is functional, organism-based. A digest of the protocol:
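Male C57BL/6 mice (18−22 g; n=8 per group). Compound in 0.1% CMC-Na given by tail vein injection 15 min before intraperitoneal LPS (20 mg/kg); controls received saline. Mice were sacrificed 6 h after LPS, and serum and lung tissue were collected.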

Test [8] has as its target 3-phosphoinositide-dependent protein kinase 1 (Homo sapiens) (UniProt O15530). In words: Inhibition of wild-type human full length PDPK1 (M1 to Q556 residues) expressed in bacterial expression system at 1 uM by Kinomescan method. The method, boiled down:
as §2

Test [9] has as its target RAC-alpha serine/threonine-protein kinase (Homo sapiens) (UniProt P31749). The test is described as follows: Inhibition of wild-type human partial length AKT1 expressed in bacterial expression system at 1 uM by Kinomescan method. The method, boiled down: as §2
Test [10] has as its target Casein kinase I isoform gamma-1 (Homo sapiens) (UniProt Q9HCP0). In words: Inhibition of wild-type human partial length CSNK1G1 (T15 to S353 residues) expressed in bacterial expression system at 1 uM by Kinomescan method. A digest of the protocol:
as §1

Test [11] has as its target Phosphatidylinositol 4,5-bisphosphate 3-kinase catalytic subunit gamma isoform (Homo sapiens) (UniProt P48736). The test is described as follows: Inhibition of wild-type human partial length PIK3CG (S144 to A1102 residues) expressed in mammalian expression system at 1 uM by Kinomescan method. A digest of the protocol:
as §1

For test [12], the system named is Mus musculus. In words: Antiinflammatory activity in LPS-induced C57BL/6 mouse model of acute lung injury assessed as reduction in IL6 mRNA level at 10 mg/kg, iv pretreated for 15 mins followed by LPS stimulation and measured after 6 hrs by SYBR green staining-based qRT-PCR analysis. The class given is functional, organism-based. A digest of the protocol: (§3)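 Total lung RNA extracted, with DNase I removal of residual DNA. Quantitative PCR with mouse gene primers; each gene normalized to β-actin. C57BL/6 mice given compound iv 15 min before intraperitoneal LPS (20 mg/kg) and killed at 6 h.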
On the technique in general: Real-time PCR tracks product formation cycle by cycle.

The test system of test [13] is Epidermal growth factor receptor (Homo sapiens), P00533 [L858R]. The test is described as follows: Inhibition of human partial length EGFR L858R mutant (R669 to V1011 residues) expressed in bacterial expression system at 1 uM by Kinomescan method. The method, boiled down:
(§4)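 KINOMEscan competition binding panel (98 kinases) run by the provider, compound screened once at 1 μM. Read-out is percent of control: [(test signal − positive control signal)/(negative control signal − positive control signal)] × 100. DMSO negative control sets 100% Ctrl and a control compound sets 0% Ctrl; lower values mean stronger hits.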

Test [14] addresses Phosphatidylinositol 4-phosphate 3-kinase C2 domain-containing subunit beta (Homo sapiens) (UniProt O00750). The test is described as follows: Inhibition of wild-type human partial length PIK3C2B (M1 to L1634 residues) expressed in mammalian expression system at 1 uM by Kinomescan method. A digest of the protocol: as §1
Test [15] deals with Mus musculus. The test is described as follows: Antiinflammatory activity in LPS-induced C57BL/6 mouse model of acute lung injury assessed as reduction in IL12 mRNA level at 10 mg/kg, iv pretreated for 15 mins followed by LPS stimulation and measured after 6 hrs by SYBR green staining-based qRT-PCR analysis. The class given is functional, organism-based. A digest of the protocol:
as §3

The target in test [16] is RAF proto-oncogene serine/threonine-protein kinase (Homo sapiens) (UniProt P04049). The test is described as follows: Inhibition of wild-type human partial length RAF1 (I330 to T640 residues) expressed in bacterial expression system at 1 uM by Kinomescan method. A digest of the protocol: as §1
The target of test [17] is Tyrosine-protein kinase BTK (Homo sapiens) (UniProt Q06187). In words: Inhibition of wild-type human full length BTK (M1 to S659 residues) expressed in mammalian expression system at 1 uM by Kinomescan method. A digest of the protocol:
as §2

Test [18] has as its target Ephrin type-A receptor 2 (Homo sapiens) (UniProt P29317). In words: Inhibition of wild-type human partial length EPHA2 (T593 to V891 residues) expressed in bacterial expression system at 1 uM by Kinomescan method. The method, boiled down: as §1
In test [19] the test system is Mast/stem cell growth factor receptor Kit (Homo sapiens), P10721 [D816V]. In words: Inhibition of human partial length KIT D816V mutant (I571 to D952 residues) expressed in bacterial expression system at 1 uM by Kinomescan method. A digest of the protocol: as §4
For another test, the target named is Toll-like receptor 4 (Homo sapiens, UniProt O00206). The test is described as follows: Inhibition of HA-tagged/FLAG-tagged TLR4 (unknown origin) homodimerization expressed in HEK293T cells by co-immunoprecipitation method. The class given is cell-based. The method, boiled down:
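HEK293T cells co-transfected with HA- and Flag-tagged TLR4 plasmids. Compound at various concentrations or vehicle added 6 h after transfection. Lysates immunoprecipitated with protein A/G agarose and detected by immunoblot with anti-HA and anti-Flag antibodies.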

The target in test [20] is Hepatocyte growth factor receptor (Homo sapiens) (UniProt P08581). The test is described as follows: Inhibition of wild-type human partial length MET (D1010 to S1367 residues) expressed in bacterial expression system at 1 uM by Kinomescan method. A digest of the protocol:
as §1

Test [21] addresses Cyclin-dependent kinase 2 (Homo sapiens) (UniProt P24941). The test is described as follows: Inhibition of wild-type human full length CDK2 (M1 to L298 residues) expressed in bacterial expression system at 1 uM by Kinomescan method. The method, boiled down: as §2

Mast/stem cell growth factor receptor Kit (Homo sapiens), P10721 [D816V], sequence (P10721 whole entry D816V, the tested form may be a part): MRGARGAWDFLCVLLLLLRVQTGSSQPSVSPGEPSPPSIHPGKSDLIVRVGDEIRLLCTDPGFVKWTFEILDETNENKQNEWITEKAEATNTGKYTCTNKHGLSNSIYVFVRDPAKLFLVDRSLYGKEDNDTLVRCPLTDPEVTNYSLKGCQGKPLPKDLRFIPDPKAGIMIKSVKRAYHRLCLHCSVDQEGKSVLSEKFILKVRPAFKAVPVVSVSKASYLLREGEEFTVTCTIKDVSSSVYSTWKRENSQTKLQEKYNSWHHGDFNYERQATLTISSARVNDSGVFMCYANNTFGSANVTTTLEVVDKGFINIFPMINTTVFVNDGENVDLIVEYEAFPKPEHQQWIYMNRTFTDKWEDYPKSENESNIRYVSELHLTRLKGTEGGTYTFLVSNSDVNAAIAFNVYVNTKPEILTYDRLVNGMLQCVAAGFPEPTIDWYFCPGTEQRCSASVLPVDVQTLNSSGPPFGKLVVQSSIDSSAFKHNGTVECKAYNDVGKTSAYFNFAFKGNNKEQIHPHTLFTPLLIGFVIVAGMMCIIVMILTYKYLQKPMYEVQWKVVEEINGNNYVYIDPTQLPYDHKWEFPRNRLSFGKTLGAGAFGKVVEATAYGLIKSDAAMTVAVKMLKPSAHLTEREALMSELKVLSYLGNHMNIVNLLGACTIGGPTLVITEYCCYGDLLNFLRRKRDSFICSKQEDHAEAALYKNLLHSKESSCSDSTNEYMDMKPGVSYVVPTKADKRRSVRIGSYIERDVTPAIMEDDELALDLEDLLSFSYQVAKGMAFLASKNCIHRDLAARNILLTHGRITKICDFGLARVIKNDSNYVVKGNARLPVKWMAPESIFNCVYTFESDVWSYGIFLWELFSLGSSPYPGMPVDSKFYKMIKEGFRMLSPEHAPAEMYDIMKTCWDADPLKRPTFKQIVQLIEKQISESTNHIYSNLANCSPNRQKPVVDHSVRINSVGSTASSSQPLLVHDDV
Phosphatidylinositol 4-phosphate 3-kinase C2 domain-containing subunit beta (Homo sapiens), sequence (O00750 whole entry, the tested form may be a part): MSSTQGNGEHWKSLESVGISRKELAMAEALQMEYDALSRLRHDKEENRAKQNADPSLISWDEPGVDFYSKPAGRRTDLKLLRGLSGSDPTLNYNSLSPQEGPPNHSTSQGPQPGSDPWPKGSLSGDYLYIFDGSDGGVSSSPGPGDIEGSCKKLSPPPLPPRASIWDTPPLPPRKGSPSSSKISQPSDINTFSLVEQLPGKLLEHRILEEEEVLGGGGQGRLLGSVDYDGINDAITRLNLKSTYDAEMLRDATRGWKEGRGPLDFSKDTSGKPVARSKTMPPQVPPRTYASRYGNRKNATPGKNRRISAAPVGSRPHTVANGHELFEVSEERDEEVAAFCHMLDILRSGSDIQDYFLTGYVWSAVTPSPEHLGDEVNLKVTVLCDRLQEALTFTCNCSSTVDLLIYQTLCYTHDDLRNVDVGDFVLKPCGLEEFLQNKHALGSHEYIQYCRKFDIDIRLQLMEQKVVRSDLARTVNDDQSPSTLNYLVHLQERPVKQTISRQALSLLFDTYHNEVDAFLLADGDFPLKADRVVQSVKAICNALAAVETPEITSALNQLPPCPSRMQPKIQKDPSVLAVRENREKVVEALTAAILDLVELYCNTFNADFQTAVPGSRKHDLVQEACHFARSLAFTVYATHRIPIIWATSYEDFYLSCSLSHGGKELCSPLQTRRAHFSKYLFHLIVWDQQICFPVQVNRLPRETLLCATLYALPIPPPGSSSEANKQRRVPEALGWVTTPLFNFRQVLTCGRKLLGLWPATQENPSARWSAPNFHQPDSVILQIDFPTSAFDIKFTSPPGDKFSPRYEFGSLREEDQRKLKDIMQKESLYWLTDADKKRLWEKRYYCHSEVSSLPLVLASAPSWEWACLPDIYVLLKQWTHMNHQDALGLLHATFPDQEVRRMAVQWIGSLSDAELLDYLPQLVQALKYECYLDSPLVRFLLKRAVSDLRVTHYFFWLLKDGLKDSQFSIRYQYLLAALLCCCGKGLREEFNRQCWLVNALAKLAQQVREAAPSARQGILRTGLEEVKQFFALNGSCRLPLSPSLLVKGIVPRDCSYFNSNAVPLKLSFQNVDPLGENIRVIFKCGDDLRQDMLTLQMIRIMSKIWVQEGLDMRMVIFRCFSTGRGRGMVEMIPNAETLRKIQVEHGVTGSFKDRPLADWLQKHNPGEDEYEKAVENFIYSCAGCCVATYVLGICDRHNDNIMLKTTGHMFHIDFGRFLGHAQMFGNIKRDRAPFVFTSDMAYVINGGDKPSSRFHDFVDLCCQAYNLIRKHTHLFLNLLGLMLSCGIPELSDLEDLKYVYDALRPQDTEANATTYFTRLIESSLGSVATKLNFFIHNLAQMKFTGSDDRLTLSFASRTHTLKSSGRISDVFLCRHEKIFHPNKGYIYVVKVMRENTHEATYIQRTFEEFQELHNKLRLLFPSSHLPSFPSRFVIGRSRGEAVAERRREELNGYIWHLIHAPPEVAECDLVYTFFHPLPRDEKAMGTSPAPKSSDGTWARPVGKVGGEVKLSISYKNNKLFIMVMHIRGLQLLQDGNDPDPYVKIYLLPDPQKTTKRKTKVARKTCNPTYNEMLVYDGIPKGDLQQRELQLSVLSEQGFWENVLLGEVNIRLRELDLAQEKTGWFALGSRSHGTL
Hepatocyte growth factor receptor (Homo sapiens), sequence (P08581 whole entry, the tested form may be a part): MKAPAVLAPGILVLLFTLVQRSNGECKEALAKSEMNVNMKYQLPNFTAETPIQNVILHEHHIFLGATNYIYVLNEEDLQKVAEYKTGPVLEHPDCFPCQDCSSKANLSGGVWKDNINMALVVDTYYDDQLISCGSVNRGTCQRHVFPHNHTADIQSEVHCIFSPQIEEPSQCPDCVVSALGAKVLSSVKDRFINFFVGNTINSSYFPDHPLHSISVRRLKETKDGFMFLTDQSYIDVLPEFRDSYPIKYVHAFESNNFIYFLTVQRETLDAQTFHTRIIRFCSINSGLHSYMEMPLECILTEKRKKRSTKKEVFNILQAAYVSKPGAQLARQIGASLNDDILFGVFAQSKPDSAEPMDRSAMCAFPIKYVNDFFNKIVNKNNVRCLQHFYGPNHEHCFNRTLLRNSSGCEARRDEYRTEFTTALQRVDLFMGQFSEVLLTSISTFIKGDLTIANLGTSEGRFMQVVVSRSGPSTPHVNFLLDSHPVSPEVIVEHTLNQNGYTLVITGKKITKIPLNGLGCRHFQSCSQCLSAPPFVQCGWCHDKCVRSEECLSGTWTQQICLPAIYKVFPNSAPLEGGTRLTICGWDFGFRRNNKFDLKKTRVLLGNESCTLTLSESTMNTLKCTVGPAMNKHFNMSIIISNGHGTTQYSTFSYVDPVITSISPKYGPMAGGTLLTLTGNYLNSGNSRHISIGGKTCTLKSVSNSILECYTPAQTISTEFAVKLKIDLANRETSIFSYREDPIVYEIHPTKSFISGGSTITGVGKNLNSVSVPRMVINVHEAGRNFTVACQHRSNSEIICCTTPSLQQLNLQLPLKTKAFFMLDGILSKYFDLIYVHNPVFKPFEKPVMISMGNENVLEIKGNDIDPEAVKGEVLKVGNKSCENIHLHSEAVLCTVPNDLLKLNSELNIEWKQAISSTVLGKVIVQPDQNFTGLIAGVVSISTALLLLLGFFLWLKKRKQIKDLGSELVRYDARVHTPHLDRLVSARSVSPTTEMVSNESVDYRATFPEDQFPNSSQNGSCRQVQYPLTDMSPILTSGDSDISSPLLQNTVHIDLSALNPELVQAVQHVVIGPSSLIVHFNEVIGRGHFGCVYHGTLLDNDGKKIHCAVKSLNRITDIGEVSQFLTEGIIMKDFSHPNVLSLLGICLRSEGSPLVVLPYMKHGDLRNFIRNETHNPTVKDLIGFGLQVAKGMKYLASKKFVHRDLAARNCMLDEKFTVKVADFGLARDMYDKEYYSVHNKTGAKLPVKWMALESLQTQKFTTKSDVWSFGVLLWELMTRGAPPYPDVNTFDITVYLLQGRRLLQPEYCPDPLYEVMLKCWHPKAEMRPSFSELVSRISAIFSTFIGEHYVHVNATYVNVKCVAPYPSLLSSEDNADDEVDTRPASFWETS
Tyrosine-protein kinase receptor UFO (Homo sapiens), sequence (P30530 whole entry, the tested form may be a part): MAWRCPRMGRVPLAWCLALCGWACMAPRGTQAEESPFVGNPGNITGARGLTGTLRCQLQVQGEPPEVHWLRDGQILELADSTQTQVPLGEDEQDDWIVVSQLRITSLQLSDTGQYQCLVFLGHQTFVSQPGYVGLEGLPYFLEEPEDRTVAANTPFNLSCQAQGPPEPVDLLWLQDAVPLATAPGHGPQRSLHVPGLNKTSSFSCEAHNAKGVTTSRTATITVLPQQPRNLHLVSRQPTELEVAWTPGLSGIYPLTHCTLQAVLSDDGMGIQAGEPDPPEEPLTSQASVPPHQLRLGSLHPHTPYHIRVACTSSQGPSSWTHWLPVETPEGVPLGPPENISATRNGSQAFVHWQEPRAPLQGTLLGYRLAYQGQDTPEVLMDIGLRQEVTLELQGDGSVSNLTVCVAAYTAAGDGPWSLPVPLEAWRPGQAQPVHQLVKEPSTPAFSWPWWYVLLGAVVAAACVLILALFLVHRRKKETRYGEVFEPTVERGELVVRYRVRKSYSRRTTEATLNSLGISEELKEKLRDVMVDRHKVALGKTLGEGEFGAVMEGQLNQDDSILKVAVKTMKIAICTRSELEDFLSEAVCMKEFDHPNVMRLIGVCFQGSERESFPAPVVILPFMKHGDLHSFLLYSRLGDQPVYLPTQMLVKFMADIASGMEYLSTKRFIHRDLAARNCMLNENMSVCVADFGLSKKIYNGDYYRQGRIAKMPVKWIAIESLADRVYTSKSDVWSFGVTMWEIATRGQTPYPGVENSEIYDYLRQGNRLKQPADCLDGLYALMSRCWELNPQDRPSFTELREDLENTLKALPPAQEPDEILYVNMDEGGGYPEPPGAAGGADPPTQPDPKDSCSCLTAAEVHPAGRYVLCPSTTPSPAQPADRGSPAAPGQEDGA

On to `O=C(Nc1ccc2[nH]nc(-c3ccc4[nH]ccc4c3)c2c1)c1c(Cl)cccc1Cl`, for which the inhibition entry in [1], in [2], in test [3], in [4], in [5] and in test [6] was “inactive” in each case. Besides, the inhibition entry in [8], in test [9], in test [10], in test [11], in [13] and in test [14] was “inactive” throughout. Also, the inhibition result in test [16], in test [17], in test [18], in test [19], in test [20] and in test [21] was “inactive” throughout. In addition, the result with Mus musculus [7], in the test on Mus musculus [12] and with Mus musculus [15] was Active. Further, at Toll-like receptor 4, the inhibition entry was “Active”.
